Reference: ChEMBL document CHEMBL1275462 (Antimicrob Agents Chemother, 2008)
In brackets after ≈: the same amount, converted by molar mass. Activity calls are given as the source filed them. The calls are words filed in the database; no cut-off is given here.

What was measured:
[1] = molecular target: T1, MecA (Staphylococcus aureus) (UniProt Q7DHH4); experiment: Inhibition of methicillin-resistant Staphylococcus aureus COL PBP2a at 10 uM by competitive assay; details: Staphylococcus aureus subsp. aureus COL
T1 sequence (whole entry): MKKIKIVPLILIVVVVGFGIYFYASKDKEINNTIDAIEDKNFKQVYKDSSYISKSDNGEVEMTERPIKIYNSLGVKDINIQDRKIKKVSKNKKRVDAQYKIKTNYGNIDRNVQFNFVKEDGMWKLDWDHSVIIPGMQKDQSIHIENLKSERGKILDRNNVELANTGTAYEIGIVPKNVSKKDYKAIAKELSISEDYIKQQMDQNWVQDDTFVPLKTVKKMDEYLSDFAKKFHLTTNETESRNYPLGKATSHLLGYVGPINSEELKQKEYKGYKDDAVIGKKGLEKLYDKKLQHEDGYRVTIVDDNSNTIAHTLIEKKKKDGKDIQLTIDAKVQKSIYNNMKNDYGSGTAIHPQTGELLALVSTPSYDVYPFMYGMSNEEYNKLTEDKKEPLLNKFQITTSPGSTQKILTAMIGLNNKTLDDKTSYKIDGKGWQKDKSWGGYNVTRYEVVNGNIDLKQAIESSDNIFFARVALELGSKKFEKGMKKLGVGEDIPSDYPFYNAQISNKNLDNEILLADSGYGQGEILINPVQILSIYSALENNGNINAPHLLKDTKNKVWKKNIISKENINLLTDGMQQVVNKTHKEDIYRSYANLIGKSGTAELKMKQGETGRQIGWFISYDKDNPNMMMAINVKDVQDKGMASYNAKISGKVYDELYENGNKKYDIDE
How it was run: (§1)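 Purified soluble PBP 2A (mecA expressed in E. coli, 97% pure) at 0.8 µM, preincubated with drug 30 min at 30°C. Then 20 µM Bocillin FL added for 10 min at 37°C, quenched with SDS-PAGE buffer and boiled. Drug range 0.5–20 µM; for IC50, BPR 0.5–200 µM or oxacillin 5–6,000 µM. Curve fitting.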

[2] = system: Staphylococcus aureus; experiment: Antimicrobial activity against methicillin-resistant Staphylococcus aureus USA300 by Etest; type: functional
How it was run: (§2)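 Etest (manufacturer's method) and population analysis: overnight cultures serially diluted and plated on TSA with increasing oxacillin or BPR, CFU counted after 48 h at 37°C. Colonies from subpopulations growing at high oxacillin or BPR were picked, restreaked on antibiotic-free TSA for three passages, then retested by population analysis.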

[3] = system: Staphylococcus aureus; experiment: Antimicrobial activity against methicillin-resistant Staphylococcus aureus HAR22 by Etest; type: functional; how it was run: as §2
[4] = system: Staphylococcus aureus; experiment: Antimicrobial activity against methicillin-resistant Staphylococcus aureus BK2529 assessed as concentration required for bacterial subpopulation growth; type: functional; how it was run: as §2
[5] = molecular target: T1, MecA (Staphylococcus aureus); experiment: Displacement of benzyl-[14C]penicillin from Staphylococcus aureus PBP2a RU130 mutant at 2500 ug/ml by in vitro competitive assay; details: Staphylococcus aureus subsp. aureus COL
How it was run: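 Membranes from PBP 2 insertional mutant RU130 (Tn551 in transpeptidase domain), late exponential phase, 150 µg protein, preincubated with increasing oxacillin or BPR 10 min at 30°C. Then labelled with 20 µg/ml benzyl[14C]penicillin 10 min at 37°C and stopped with excess unlabelled penicillin in SDS. SDS-PAGE with phosphor screen exposure for 2 weeks.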

[6] = system: Staphylococcus aureus; experiment: Antimicrobial activity against methicillin-resistant Staphylococcus aureus HDE288 by Etest; type: functional; how it was run: as §2
[7] = system: Staphylococcus aureus; experiment: Antimicrobial activity against methicillin-resistant Staphylococcus aureus HAR24 by Etest; type: functional; how it was run: as §2
[8] = system: Staphylococcus aureus; experiment: Antimicrobial activity against methicillin-resistant Staphylococcus aureus HPV107 assessed as concentration required for minimum inhibition of oxacillin-resistant subpopulation growth by Etest; type: functional; how it was run: as §2
[9] = system: Staphylococcus aureus; experiment: Antimicrobial activity against methicillin-resistant Staphylococcus aureus E2125 assessed as concentration required for minimum inhibition of oxacillin-resistant subpopulation growth by Etest; type: functional; how it was run: as §2
[10] = system: Staphylococcus aureus; experiment: Antimicrobial activity against methicillin-resistant Staphylococcus aureus COL assessed as reduction in viable bacterial titer after 24 hrs in presence of 10 times compound MIC; type: functional
[11] = system: Staphylococcus aureus; experiment: Antimicrobial activity against methicillin-resistant Staphylococcus aureus HPV107 by Etest; type: functional; how it was run: as §2
[12] = system: Staphylococcus aureus; experiment: Antimicrobial activity against methicillin-resistant Staphylococcus aureus USA300 assessed as concentration required for minimum inhibition of oxacillin-resistant subpopulation growth by Etest; type: functional; how it was run: as §2
[13] = system: Staphylococcus aureus; experiment: Antimicrobial activity against methicillin-resistant Staphylococcus aureus BK2529 assessed as concentration required for minimum inhibition of oxacillin-resistant subpopulation growth by Etest; type: functional; how it was run: as §2
[14] = system: Staphylococcus aureus; experiment: Bactericidal activity against methicillin-resistant Staphylococcus aureus COL assessed as reduction in viable bacterial titer after 24 hrs at 10 times MIC; type: functional, organism-based
How it was run: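 Time-kill: exponentially growing COL cultures (OD620 0.2, about 10^8 CFU/ml at zero time) given 10× MIC of drug under aerobic conditions. Untreated control. Aliquots taken at intervals, serially diluted, plated on TSA, colonies counted after 48 h at 37°C.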

[15] = system: Staphylococcus aureus; experiment: Antimicrobial activity against methicillin-resistant Staphylococcus aureus HDE288 assessed as concentration required for bacterial subpopulation growth; type: functional; how it was run: as §2
[16] = system: Staphylococcus aureus; experiment: Antimicrobial activity against methicillin-resistant Staphylococcus aureus E2125 assessed as concentration required for bacterial subpopulation growth; type: functional; how it was run: as §2
[17] = molecular target: T2, MecA (Staphylococcus aureus, UniProt Q7DHH4); experiment: Inhibition of methicillin-resistant Staphylococcus aureus COL PBP2a by competitive assay; parameters: species or system Staphylococcus aureus subsp. aureus COL; how it was run: as §1
T2 sequence (Q7DHH4 whole entry): T1 sequence (whole entry)

[18] = system: Staphylococcus aureus; experiment: Antimicrobial activity against vancomycin-resistant Staphylococcus aureus VRS1 by Etest; type: functional
How it was run: (§3)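 Etest and population analysis: overnight cultures plated on TSA with increasing vancomycin, oxacillin or BPR, CFU counted after 48 h at 37°C. For VRSA strains, vancomycin plates also run with constant 1 µg/ml BPR. Vancomycin Etest read after overnight 37°C incubation on TSA with or without 1 µg/ml BPR.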

[19] = molecular target: T1, MecA (Staphylococcus aureus); experiment: Inhibition of methicillin-resistant Staphylococcus aureus 67-O PBP2a by competitive assay
[20] = system: Staphylococcus aureus; experiment: Antimicrobial activity against methicillin-resistant Staphylococcus aureus HAR24 assessed as concentration required for minimum inhibition of oxacillin-resistant subpopulation growth by Etest; type: functional; how it was run: as §2
[21] = system: Staphylococcus aureus; experiment: Antimicrobial activity against methicillin-resistant Staphylococcus aureus BK2464 by Etest; type: functional; how it was run: as §2
[22] = system: Staphylococcus aureus; experiment: Antimicrobial activity against methicillin-resistant Staphylococcus aureus USA300 assessed as concentration required for bacterial subpopulation growth; type: functional; how it was run: as §2
[23] = system: Staphylococcus aureus; experiment: Antimicrobial activity against methicillin-resistant Staphylococcus aureus E2125 by Etest; type: functional; how it was run: as §2
[24] = system: Staphylococcus aureus; experiment: Antimicrobial activity against methicillin-resistant Staphylococcus aureus HPV107 assessed as concentration required for bacterial subpopulation growth; type: functional; how it was run: as §2
[25] = system: Staphylococcus aureus; experiment: Antimicrobial activity against oxacillin-resistant Staphylococcus aureus COLVA harboring Tn1546 transposon by Etest; type: functional; how it was run: as §3
[26] = system: Staphylococcus aureus; experiment: Antimicrobial activity against methicillin-resistant Staphylococcus aureus BK2464 assessed as concentration required for bacterial subpopulation growth; type: functional; how it was run: as §2
[27] = system: Staphylococcus aureus; experiment: Antimicrobial activity against methicillin-resistant Staphylococcus aureus COL by Etest; type: functional; how it was run: as §2
[28] = system: Staphylococcus aureus; experiment: Antimicrobial activity against methicillin-resistant Staphylococcus aureus HAR22 assessed as concentration required for minimum inhibition of oxacillin-resistant subpopulation growth by Etest; type: functional; how it was run: as §2
[29] = system: Staphylococcus aureus; experiment: Antimicrobial activity against methicillin-resistant Staphylococcus aureus HU25 assessed as concentration required for bacterial subpopulation growth; type: functional; how it was run: as §2
[30] = system: Staphylococcus aureus; experiment: Antimicrobial activity against methicillin-resistant Staphylococcus aureus HAR22 assessed as concentration required for bacterial subpopulation growth; type: functional; how it was run: as §2
[31] = system: Staphylococcus aureus; experiment: Antimicrobial activity against methicillin-resistant Staphylococcus aureus HAR24 assessed as concentration required for bacterial subpopulation growth; type: functional; how it was run: as §2
[32] = system: Staphylococcus aureus; experiment: Antimicrobial activity against vancomycin-intermediate Staphylococcus aureus Mu50 by Etest; type: functional; how it was run: as §3
[33] = system: Staphylococcus aureus; experiment: Antimicrobial activity against methicillin-resistant Staphylococcus aureus HU25 by Etest; type: functional; how it was run: as §2
[34] = system: Staphylococcus aureus; experiment: Antimicrobial activity against vancomycin-intermediate Staphylococcus aureus JH9 obtained from bacteremic patient by Etest; type: functional; how it was run: as §3
[35] = system: Staphylococcus aureus; experiment: Antimicrobial activity against methicillin-resistant Staphylococcus aureus BK2529 by Etest; type: functional; how it was run: as §2
[36] = system: Staphylococcus aureus; experiment: Antimicrobial activity against methicillin-resistant Staphylococcus aureus BK2464 assessed as concentration required for minimum inhibition of oxacillin-resistant subpopulation growth by Etest; type: functional; how it was run: as §2
[37] = system: Staphylococcus aureus; experiment: Antimicrobial activity against methicillin-resistant Staphylococcus aureus HDE288 assessed as concentration required for minimum inhibition of oxacillin-resistant subpopulation growth by Etest; type: functional; how it was run: as §2

SMILES: Cc1onc(-c2ccccc2)c1C(=O)N[C@@H]1C(=O)N2[C@@H]1SC(C)(C)[C@@H]2C(=O)O [OXACILLIN]
- inhibition [1]: 5%
- MIC [2]: 0.8 µg/mL (≈ 1.99 µM)
- MIC [3]: 100 µg/mL (≈ 249 µM)
- Activity [4]: 400 µg/mL
- Activity [5]: Active
- MIC [6]: 0.8 µg/mL (≈ 1.99 µM)
- MIC [7]: 100 µg/mL (≈ 249 µM)
- Activity [8]: 100 µg/mL
- Activity [9]: 400 µg/mL
- fold reduction in CFU [10]: 1000 fold
- MIC [11]: 0.8 µg/mL (≈ 1.99 µM)
- Activity [12]: 400 µg/mL
- Activity [13]: 200 µg/mL
- Activity [14]: inactive
- Activity [15]: 400 µg/mL
- Activity [16]: 400 µg/mL
- IC50 [17]: 710 µM
- MIC [18]: > 800 µg/mL
- Activity [19]: 300 µg/mL
- Activity [20]: 800 µg/mL
- MIC [21]: 12.5 µg/mL (≈ 31.1 µM)
- Activity [22]: 800 µg/mL
- MIC [23]: 6 µg/mL (≈ 14.9 µM)
- Activity [24]: 400 µg/mL
- MIC [25]: 800 µg/mL (≈ 1990 µM)
- Activity [26]: 400 µg/mL
- MIC [27]: > 800 µg/mL
- Activity [28]: 800 µg/mL
- Activity [29]: 800 µg/mL
- Activity [30]: 400 µg/mL
- Activity [31]: 800 µg/mL
- MIC [32]: > 800 µg/mL
- MIC [33]: 400 µg/mL (≈ 996 µM)
- MIC [34]: 3 µg/mL (≈ 7.47 µM)
- MIC [35]: 1.5 µg/mL (≈ 3.74 µM)
- Activity [36]: 200 µg/mL
- Activity [37]: 200 µg/mL

SMILES: CN[C@H](CC(C)C)C(=O)N[C@H]1C(=O)N[C@@H](CC(N)=O)C(=O)N[C@H]2C(=O)N[C@H]3C(=O)N[C@H](C(=O)N[C@H](C(=O)O)c4cc(O)cc(O)c4-c4cc3ccc4O)[C@H](O)c3ccc(c(Cl)c3)Oc3cc2cc(c3O[C@@H]2O[C@H](CO)[C@@H](O)[C@H](O)[C@H]2O[C@H]2C[C@](C)(N)[C@H](O)[C@H](C)O2)Oc2ccc(cc2Cl)[C@H]1O [VANCOMYCIN]
- MIC [18]: > 800 µg/mL
- MIC [25]: 800 µg/mL (≈ 552 µM)
- MIC [32]: 6 µg/mL (≈ 4.14 µM)
- MIC [34]: 6 µg/mL (≈ 4.14 µM)
